Test results from ChEMBL document CHEMBL1138950, “Benzimidazole derivatives bearing substituted biphenyls as hepatitis C virus NS5B RNA-dependent RNA polymerase inhibitors: structure-activity relationship studies and identification of a potent and highly selective inhibitor JTK-109” (J Med Chem, 2006).

Experiments:
[1] = Therapeutic index, CC50 for viability of Huh5-2 cells/EC50 for inhibition of HCV subgenomic RNA replication; type: cell-based, Huh-5-2; conditions: human, read-out: Ratio CC50/EC50
Hepatitis C virus = assay: Inhibition of HCV subgenomic RNA replication in Huh5-2 cells after 48 hrs by replicon assay; type: functional, organism-based, Hepacivirus hominis; conditions: Huh-5-2, 48 h
Outline: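 Huh-5-2 cells (Huh-7-derived, genotype 1b subgenomic replicon with luciferase reporter) seeded at 5 × 10^3 per well in DMEM with 10% FBS, 37 °C, 5% CO2; compounds added next day, 48 h exposure; luciferase activity read. EC50 is the concentration reducing replication by 50%. Triplicate, mean of three experiments.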

Huh-5-2 = assay: Viability of Huh5-2 cells by MTT assay; type: functional; conditions: Homo sapiens
[2] = target: T1, RNA-directed RNA polymerase (Hepacivirus hominis, UniProt O39930); assay: Inhibition of HCV 1a NS5B RNA dependent RNA polymerase; parameters: species or system Hepatitis C virus subtype 1a
Outline: (§1)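 IC50 from the mean of four independent experiments; standard deviations within 30% of the mean.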

[3] = target: T2, DNA polymerase subunit gamma-1 (Homo sapiens, UniProt P54098); assay: Inhibition of DNA polymerase gamma
T2 sequence (P54098 whole entry): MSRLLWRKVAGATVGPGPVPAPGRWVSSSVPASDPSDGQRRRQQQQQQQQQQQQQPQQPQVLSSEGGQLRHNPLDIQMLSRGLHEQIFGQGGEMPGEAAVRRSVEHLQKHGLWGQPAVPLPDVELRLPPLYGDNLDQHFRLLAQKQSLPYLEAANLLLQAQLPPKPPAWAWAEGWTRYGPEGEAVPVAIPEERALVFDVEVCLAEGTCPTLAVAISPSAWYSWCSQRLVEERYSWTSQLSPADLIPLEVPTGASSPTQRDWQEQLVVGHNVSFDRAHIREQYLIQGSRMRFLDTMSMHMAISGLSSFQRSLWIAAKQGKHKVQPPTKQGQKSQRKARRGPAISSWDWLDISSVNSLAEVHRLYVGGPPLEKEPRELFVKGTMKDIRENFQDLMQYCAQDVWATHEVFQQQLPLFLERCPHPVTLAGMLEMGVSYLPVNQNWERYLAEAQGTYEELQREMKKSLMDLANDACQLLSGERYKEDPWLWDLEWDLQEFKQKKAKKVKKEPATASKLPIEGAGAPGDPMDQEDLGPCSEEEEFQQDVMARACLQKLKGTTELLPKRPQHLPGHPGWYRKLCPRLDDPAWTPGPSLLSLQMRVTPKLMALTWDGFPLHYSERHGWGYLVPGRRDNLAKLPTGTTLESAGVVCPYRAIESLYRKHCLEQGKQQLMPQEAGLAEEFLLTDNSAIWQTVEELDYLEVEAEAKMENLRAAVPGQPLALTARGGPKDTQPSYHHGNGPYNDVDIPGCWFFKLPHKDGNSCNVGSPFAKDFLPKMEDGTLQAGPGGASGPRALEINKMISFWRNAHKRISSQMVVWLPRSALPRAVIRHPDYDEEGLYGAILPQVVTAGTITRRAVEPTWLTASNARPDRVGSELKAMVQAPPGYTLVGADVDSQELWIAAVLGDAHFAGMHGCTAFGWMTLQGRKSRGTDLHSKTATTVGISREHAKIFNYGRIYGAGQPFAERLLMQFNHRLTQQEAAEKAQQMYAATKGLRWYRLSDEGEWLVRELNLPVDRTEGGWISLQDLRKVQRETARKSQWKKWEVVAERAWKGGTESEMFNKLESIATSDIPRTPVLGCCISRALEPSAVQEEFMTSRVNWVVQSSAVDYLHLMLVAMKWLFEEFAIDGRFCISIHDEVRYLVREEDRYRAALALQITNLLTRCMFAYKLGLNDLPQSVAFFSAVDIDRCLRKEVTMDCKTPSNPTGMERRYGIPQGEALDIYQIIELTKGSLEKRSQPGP

[4] = target: T1, RNA-directed RNA polymerase; assay: Inhibition of HCV 2b NS5B RNA dependent RNA polymerase; parameters: species or system Hepatitis C virus subtype 2b; outline: as §1
Cytochrome P450 2C9 = Cytochrome P450 2C9 (Homo sapiens, UniProt P11712); assay: Inhibition of CYP450 2C9; type: ADME
[5] = Oral bioavailability in rat at 10 mg/kg; type: ADME, organism-based; conditions: in vivo
[6] = Inhibition of mammalian DNA dependent RNA polymerase
[7] = target: Human immunodeficiency virus type 1 reverse transcriptase (Human immunodeficiency virus 1, UniProt Q72547); assay: Inhibition of HIV reverse transcriptase
[8] = target: T1, RNA-directed RNA polymerase; assay: Inhibition of HCV 1b BK six His-tagged C-terminal truncated 544 amino acid NS5B RNA dependent RNA polymerase; parameters: species or system Hepatitis C virus subtype 1b
Outline: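 HCV genotype 1b (BK) NS5B lacking 47 C-terminal residues, His6-tagged, E. coli-expressed; 7 nM enzyme with 5 µg HCV 3′X RNA template-primer, 50 µM each ATP/GTP/CTP, 2 µM UTP plus [3H]-UTP; pH 7.5 Tris, 5 mM MgCl2. Compounds in DMSO (5% final). 60 min at 25 °C; TCA-precipitable radioactivity read. Triplicate, mean of three experiments.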

T1 sequence (O39930 whole entry): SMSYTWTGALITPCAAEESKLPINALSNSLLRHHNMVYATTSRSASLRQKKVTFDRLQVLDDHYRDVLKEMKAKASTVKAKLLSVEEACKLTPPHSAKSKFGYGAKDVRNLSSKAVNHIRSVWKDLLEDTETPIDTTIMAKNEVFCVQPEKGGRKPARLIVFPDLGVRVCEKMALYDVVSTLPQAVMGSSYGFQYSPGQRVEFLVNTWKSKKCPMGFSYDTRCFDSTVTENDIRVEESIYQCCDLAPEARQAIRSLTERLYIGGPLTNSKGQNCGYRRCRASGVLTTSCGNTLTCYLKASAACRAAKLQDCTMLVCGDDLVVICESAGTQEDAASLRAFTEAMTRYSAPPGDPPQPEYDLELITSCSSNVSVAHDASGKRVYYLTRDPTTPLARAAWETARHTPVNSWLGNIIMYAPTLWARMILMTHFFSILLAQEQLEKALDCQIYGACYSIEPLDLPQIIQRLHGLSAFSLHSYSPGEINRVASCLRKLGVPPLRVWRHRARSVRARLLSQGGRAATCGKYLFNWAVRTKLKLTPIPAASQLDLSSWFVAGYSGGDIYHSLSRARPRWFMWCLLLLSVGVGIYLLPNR
Chain of Cytochrome P450 2C9 (P11712 whole entry): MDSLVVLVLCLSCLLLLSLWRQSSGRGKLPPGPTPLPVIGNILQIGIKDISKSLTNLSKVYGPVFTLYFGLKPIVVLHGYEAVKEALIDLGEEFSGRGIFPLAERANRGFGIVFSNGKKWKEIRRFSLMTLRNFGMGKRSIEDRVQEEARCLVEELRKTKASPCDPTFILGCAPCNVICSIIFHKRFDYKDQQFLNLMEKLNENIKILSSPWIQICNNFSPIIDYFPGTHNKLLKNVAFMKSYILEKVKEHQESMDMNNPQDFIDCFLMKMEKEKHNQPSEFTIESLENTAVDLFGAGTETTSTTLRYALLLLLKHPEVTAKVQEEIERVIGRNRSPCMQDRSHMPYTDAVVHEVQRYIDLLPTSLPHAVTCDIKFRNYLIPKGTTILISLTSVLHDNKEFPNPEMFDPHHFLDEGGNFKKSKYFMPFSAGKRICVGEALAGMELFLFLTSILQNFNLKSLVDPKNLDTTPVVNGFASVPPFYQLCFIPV

SMILES: O=C(O)c1ccc2c(c1)nc(-c1ccc(OCc3cc(N4CCCC4=O)ccc3-c3ccc(Cl)cc3)cc1F)n2C1CCCCC1
- selectivity ratio [1]: 78
- EC50 (Hepatitis C virus): 320 nM
- CC50 (Huh-5-2): 25000 nM
- IC50 [2]: 62 nM
- IC50 [3]: > 10000 nM
- IC50 [4]: 2000 nM
- Inhibition (Cytochrome P450 2C9): Not Active
- bioavailability [5]: 36%
- IC50 [6]: > 10000 nM
- IC50 [7]: > 10000 nM
- IC50 [8]: 17 nM
